# In ChEMBL document CHEMBL1909581, “Growth inhibition of human lung cancer cells via down-regulation of epidermal growth factor receptor signaling by yuanhuadine, a daphnane diterpene from Daphne genkwa” (J Nat Prod, 2011):
# What was measured:
# Assay type in all cases: functional, cell-based
# SK-MES-1 = assay: Antiproliferative activity against human SK-MES cells after 3 days by SRB assay; conditions: SK-MES-1, 72 h
# Summary of the method: (§1)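 Cells seeded at 5 × 10^4 cells/mL and exposed to a range of concentrations for 3 days. Fixed with 10% TCA, then SRB stain read. Growth expressed as % of solvent-treated control. IC50 obtained by nonlinear regression of percent survival versus concentration.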
# NCI-H1993 = assay: Antiproliferative activity against human NCI-H1993 cells after 3 days by SRB assay; conditions: NCI-H1993, 72 h
# NCI-H358 = assay: Antiproliferative activity against human NCI-H358 cells after 3 days by SRB assay; conditions: NCI-H358, 72 h; summary of the method: as §1
# A549 = assay: Antiproliferative activity against human A549 cells after 3 days by SRB assay; conditions: A549, 72 h; summary of the method: as §1
# [1] = Antiproliferative activity against human H1299 cells after 3 days by SRB assay; conditions: NCI-H1299, 72 h; summary of the method: as §1
# NCI-H292 = assay: Antiproliferative activity against human NCI-H292 cells after 3 days by SRB assay; conditions: NCI-H292, 72 h
smiles,measurement,setting,value
Cc1c2ccncc2c(C)c2c1[nH]c1ccccc12 [ELLIPTECINE],IC50,SK-MES-1,0.2 µM
same,IC50,NCI-H1993,0.2 µM
same,IC50,NCI-H358,0.8 µM
same,IC50,A549,1.1 µM
same,IC50,[1],0.6 µM
same,IC50,NCI-H292,1 µM
